Results: ChEMBL document CHEMBL2062459, “Type 1 Phototherapeutic Agents. 2. Cancer Cell Viability and ESR Studies of Tricyclic Diarylamines” (ACS Med Chem Lett, 2012)

tested on: U-937; assay: Cytotoxicity in UV-irradiated human U937 cells exposed to photosensitizer for 2 hrs before irradiation for 20 mins by WST-1 assay; type: functional, cell-based; details: U-937, light or radiation study
Outline: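 Compounds were made up as 8 mM DMSO stocks and diluted into culture medium so that final DMSO on cells stayed below 0.5%. Cells were tested across a concentration range both in the dark and with light exposure. Values are the average of at least three independent runs.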

| Structure (SMILES) | IC50 [nM] |
| --- | --- |
| c1ccc2c(c1)[nH]c1ccccc12 [CARBAZOLE] | 5560 |
| c1ccc2c(c1)Nc1ccccc1O2 [PHENOXAZINE] | 14500 |
| c1ccc2c(c1)Cc1ccccc1N2 [ACRIDAN] | 680 |
| c1ccc(C2c3ccccc3Nc3ccccc32)cc1 | 170 |
| C1=Cc2ccccc2Nc2ccccc21 [IMINOSTILBENE] | 2580 |
| c1ccc2c(c1)Nc1ccccc1S2 [PHENOTHIAZINE] | 1390 |
